The text below walks through data of ChEMBL document CHEMBL1156799, “Synthesis and biological evaluation of N-hydroxyphenylacrylamides and N-hydroxypyridin-2-ylacrylamides as novel histone deacetylase inhibitors” (J Med Chem, 2010).

Molecules are shown by their SMILES.

Series [1] can be described thus: Metabolic stability in mouse liver microsomes assessed as half life. It counts as ADME, Microsome.
Series [2] can be described thus: Metabolic stability in human hepatic microsomes at 1 uM after 30 mins at 37 degC. The series is classed as ADME. The note with it: liver microsomes, read-out: Stability. In short, it runs like this: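 Compound at 1 μM preincubated 10 min at 37 °C in potassium phosphate buffer pH 7.4 with 0.5 mg/mL human or mouse hepatic microsomes; NADP/G6P/G6P-DH cofactor mix added; samples at 0 and 30 min analysed by LC-MS/MS (MRM, verapamil internal standard); % remaining = area 30 min/area 0 min × 100.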

Series [3] is described as follows: Metabolic stability in mouse hepatic microsomes at 1 uM after 30 mins at 37 degC. The note with it: liver microsomes. Background: Microsomes from liver hold many membrane-bound enzymes, among them those of drug oxidation.
In series [4] the test system is Mus musculus. Kind of series: Volume of distribution at steady state in CD1 mouse at 5 mg/kg, iv. The note with it: in vivo.
Series [5] can be described thus: Half life in CD1 mouse at 15 mg/kg, po. The series is classed as ADME, organism-based. Details: dose 15 mg/kg, route oral. As to conditions: in vivo. The method in brief: (§1)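 Mice dosed orally by gavage at 15 mg/kg, compound in water at 3 mg/mL of the base; iv comparison dose 5 mg/kg in normal saline; 27-30 animals per group; plasma from serial blood samples, protein-precipitated, kept at -80 °C, quantified by LC/MS/MS.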

A short description of series [6]: Clearance in CD1 mouse at 5 mg/kg, iv. As to conditions: in vivo.
Series [7] is described as follows: AUC (0 to 24 hrs) in CD1 mouse at 5 mg/kg, iv. The note with it: plasma. Details: time < 24 hr, dose 5 mg/kg, route intravenous. It counts as ADME, organism-based. In short, it runs like this: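 Mice given single iv dose of 5 mg/kg, compound in normal saline at 1 mg/mL as rapid bolus; 27-30 animals per group; blood sampled at several times after dosing, plasma separated by centrifugation, proteins precipitated, stored -80 °C, analysed by LC/MS/MS (ESI).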

A short description of series [8]: Oral bioavailability in CD1 mouse at 15 mg/kg. As to conditions: in vivo. It counts as ADME, organism-based. The method in brief: as §1
The nature of series [9]: AUC (0 to infinity) in CD1 mouse at 5 mg/kg, iv. The series is classed as ADME, organism-based. More on the design: time infinity, dose 5 mg/kg, route intravenous. The note with it: plasma.
For series [10], the species on record is Mus musculus. Description: Hepatic blood flow in mouse. It counts as ADME, organism-based, Liver.
Series [11] is described as follows: in vitro. As to conditions: human, liver microsomes.

Regarding `O=C(/C=C/c1ccc2c(c1)nc(CCc1ccccc1)n2CCN1CCCC1)NO`, the half-life (as a rule, the time in which the quantity being followed falls by half) in series [1] stood at 0.05 h.

On to `CN1CCN(c2ccc(C(=O)/C=C/c3ccc(/C=C/C(=O)NO)cc3)cc2)CC1`, for which the remaining at 0.5 h, 1 µM in series [2] turned out to be 33%; in series [3] it was 9.1%.

On to `CN1CCN(Cc2ccc(C(=O)/C=C/c3cccc(/C=C/C(=O)NO)n3)cc2)CC1`, for which, in [4], the volume of distribution (Vdss) (usually a proportionality between amount in the body and measured concentration, not a real space) was found to be 16.07 L/kg. For the same molecule, the half-life in series [5] is 7.3 h. Further, the clearance (as a rule, a measure of how efficiently the substance is removed, as volume per time) in series [6] worked out at 29.2 mL/min/kg. The AUC(0-t) – broadly, exposure summed from dosing to a finite time, without extrapolation to infinity – at 24 h in series [7] turned out to be 2520 ng·h/mL. Also, the values for the remaining at 0.5 h, 1 µM in series [2] and in series [3] were 51% and 46%, respectively. The bioavailability (as a rule, dose-corrected exposure relative to a reference, in per cent) in series [8] worked out at 2.6%.

For `O=C(/C=C/c1cccc(/C=C/C(=O)c2ccccc2)c1)NO`, the remaining at 0.5 h, 1 µM in [2] is 9%; in series [3], 6%.

In series [4], `CN1CCN(Cc2ccccc2C(=O)/C=C/c2ccc(/C=C/C(=O)NO)nc2)CC1` came in with a distribution volume (Vdss) of 11.7 L/kg. The AUC(0-inf) (usually total exposure, with the tail of the curve extrapolated) in series [9] came to 1490 ng·h/mL. This molecule gave a half-life in series [5] of 5.55 h. The same molecule displayed a clearance in series [6] of 55.8 mL/min/kg. In addition, the remaining at 0.5 h, 1 µM in series [2] turned out to be 93%; in series [3] it was 53%. Moreover, the bioavailability in [8] came out at 4.5%.

`CN1CCN(Cc2ccc(C(=O)/C=C/c3cccc(/C=C/C(=O)NO)c3)cc2)CC1`: the remaining at 0.5 h, 1 µM in [2] was 44%; in series [3] it was 33%.

Turning to `O=C(/C=C/c1cccc(/C=C/C(=O)c2ccccc2)n1)NO`, the remaining at 0.5 h, 1 µM in series [2] worked out at 38%; in series [3], 11%.

`CN1CCN(c2ccccc2C(=O)/C=C/c2ccc(/C=C/C(=O)NO)cc2)CC1` registered a volume of distribution (Vdss) in [4] of 5.4 L/kg. This molecule displayed an AUC(0-inf) in series [9] of 698 ng·h/mL. The half-life in series [5] is 2 h. This molecule also yielded a clearance in series [6] of 119 mL/min/kg. Further, the figures for the remaining at 0.5 h, 1 µM in series [2] and in series [3] were 38% and 34%, respectively. Also, in [8], the bioavailability stood at 18.1%.

`CN1CCN(Cc2cccc(C(=O)/C=C/c3cccc(/C=C/C(=O)NO)n3)c2)CC1`: the remaining at 0.5 h, 1 µM turned out to be 45% in series [2] and 40% in [3].

Consider `CN1CCN(c2ccc(C(=O)/C=C/c3cccc(/C=C/C(=O)NO)n3)cc2)CC1`, for which the remaining at 0.5 h, 1 µM came to 35% in series [2] and 19% in series [3].

In [4], `CN1CCN(Cc2cccc(C(=O)/C=C/c3ccc(/C=C/C(=O)NO)nc3)c2)CC1` displayed a Vdss of 28.4 L/kg. The molecule also displayed an AUC(0-inf) in series [9] of 736 ng·h/mL. The same molecule showed a half-life in series [5] of 6.7 h. In series [6], this molecule displayed a clearance of 113 mL/min/kg. The remaining at 0.5 h, 1 µM in [2] came to 32%; in series [3] it was 46%. This molecule yielded a bioavailability in series [8] of 3.9%.

For `CN1CCN(c2ccc(C(=O)/C=C/c3ccc(/C=C/C(=O)NO)nc3)cc2)CC1`, the remaining at 0.5 h, 1 µM in series [2] came to 43%; in [3], 3.8%.

With `CN1CCN(Cc2ccc(C(=O)/C=C/c3ccc(/C=C/C(=O)NO)cc3)cc2)CC1`, the values for the remaining at 0.5 h, 1 µM in [2] and in [3] were 61% and 17%, respectively.

Take `CN1CCN(Cc2cccc(C(=O)/C=C/c3cccc(/C=C/C(=O)NO)c3)c2)CC1`: the remaining at 0.5 h, 1 µM turned out to be 39% in series [2] and 25% in series [3].

Turning to `CN1CCN(c2cccc(C(=O)/C=C/c3ccc(/C=C/C(=O)NO)cc3)c2)CC1`, the remaining at 0.5 h, 1 µM was 44% in series [2] and 6.2% in series [3].

Take `CN1CCN(Cc2cccc(C(=O)/C=C/c3ccc(/C=C/C(=O)NO)cc3)c2)CC1`: the remaining at 0.5 h, 1 µM in [2] was 23%; in series [3] it was 17%.

On to `CN1CCN(Cc2ccc(C(=O)/C=C/c3ccc(/C=C/C(=O)NO)nc3)cc2)CC1`, for which the volume of distribution (Vdss) in [4] was found to be 31.9 L/kg. Also, the AUC(0-inf) in [9] stood at 1050 ng·h/mL. The molecule also gave a half-life in series [5] of 9.7 h. Also, in [6], the clearance came out at 79.2 mL/min/kg. Besides, the values for the remaining at 0.5 h, 1 µM in [2] and in [3] were 47% and 56%, respectively. In series [8], this molecule came in with a bioavailability of 5.5%.

Regarding `CN1CCN(c2ccccc2C(=O)/C=C/c2cccc(/C=C/C(=O)NO)c2)CC1`, the remaining at 0.5 h, 1 µM in series [2] amounted to 62%; in series [3], 44%.

Take `CN1CCN(c2cccc(C(=O)/C=C/c3ccc(/C=C/C(=O)NO)nc3)c2)CC1`: the remaining at 0.5 h, 1 µM in [2] amounted to 41%; in series [3], 20%.

In [4], `CN1CCN(c2cccc(C(=O)/C=C/c3cccc(/C=C/C(=O)NO)n3)c2)CC1` registered a distribution volume (Vdss) of 18.3 L/kg. In [9], this molecule displayed an AUC(0-inf) of 1510 ng·h/mL. The molecule also gave a half-life in series [5] of 8.5 h. The molecule also registered a clearance in [6] of 55.3 mL/min/kg. The remaining at 0.5 h, 1 µM amounted to 35% in series [2] and 29% in [3]. The bioavailability in series [8] worked out at 2%.

With `O=C(/C=C/c1cc(/C=C/C(=O)c2ccccc2)ccn1)NO`, the remaining at 0.5 h, 1 µM in series [2] turned out to be 16%; in [3] it was 14%.

As for `CN1CCN(c2cccc(C(=O)/C=C/c3cccc(/C=C/C(=O)NO)c3)c2)CC1`, the remaining at 0.5 h, 1 µM was 55% in series [2] and 7.2% in series [3].

As for `O=C(/C=C/c1ccc(/C=C/C(=O)c2ccccc2)cc1)NO`, the values for the remaining at 0.5 h, 1 µM in series [2] and in series [3] were 5% and 2%, respectively.

In series [4], `CN1CCN(c2ccccc2C(=O)/C=C/c2cccc(/C=C/C(=O)NO)n2)CC1` yielded a volume of distribution (Vdss) of 13.9 L/kg. For the same molecule, the total exposure AUC(0-inf) in [9] came out at 1900 ng·h/mL. The same molecule showed a half-life in series [5] of 8.6 h. Also, the clearance in series [6] was 44 mL/min/kg. Besides, the remaining at 0.5 h, 1 µM is 58% in series [2] and 57% in series [3]. This molecule also had a bioavailability in [8] of 2.9%.

As to `CN1CCN(Cc2ccccc2C(=O)/C=C/c2cccc(/C=C/C(=O)NO)c2)CC1`, the Vdss in series [4] came out at 20.1 L/kg. The AUC(0-inf) in series [9] was 849 ng·h/mL. For the same molecule, in [5], the half-life is 8.27 h. For the same molecule, the clearance in series [6] amounted to 98 mL/min/kg. Also, the figures for the remaining at 0.5 h, 1 µM in series [2] and in series [3] were 62% and 35%, respectively. The same molecule gave a bioavailability in series [8] of 3.1%.

For `O=C(/C=C/c1ccc(/C=C/C(=O)c2ccccc2)cn1)NO`, the results for the remaining at 0.5 h, 1 µM in series [2] and in [3] were 14% and 6%, respectively.

Take `CN1CCN(c2ccccc2C(=O)/C=C/c2ccc(/C=C/C(=O)NO)nc2)CC1`: the distribution volume (Vdss) in series [4] came to 2.1 L/kg. The molecule also returned an AUC(0-inf) in series [9] of 1400 ng·h/mL. The half-life in series [5] is 2.3 h. Besides, the clearance in [6] came out at 59.7 mL/min/kg. Besides, the remaining at 0.5 h, 1 µM came to 65% in [2] and 61% in [3]. Besides, the bioavailability in [8] is 6.3%.

Turning to `CN1CCN(Cc2ccccc2C(=O)/C=C/c2ccc(/C=C/C(=O)NO)cc2)CC1`, the remaining at 0.5 h, 1 µM in series [2] came out at 56%; in series [3], 4.2%.

With `CN1CCN(c2ccc(C(=O)/C=C/c3cccc(/C=C/C(=O)NO)c3)cc2)CC1`, the remaining at 0.5 h, 1 µM in [2] worked out at 40%; in series [3] it was 5.9%.

In the case of `CN1CCN(Cc2ccccc2C(=O)/C=C/c2cccc(/C=C/C(=O)NO)n2)CC1`, the remaining at 0.5 h, 1 µM was 67% in series [2] and 40% in [3].

Consider `O=C(/C=C/c1cccc(S(=O)(=O)Nc2ccccc2)c1)NO` [BELINOSTAT], for which the distribution volume (Vdss) in series [4] is 5.03 L/kg. Further, in series [9], the AUC(0-inf) came out at 431 ng·h/mL. The half-life in [5] was 1.21 h. The clearance in series [6] is 193 mL/min/kg. In addition, in series [8], the bioavailability is 6.66%.

Molecule `Cc1[nH]c2ccccc2c1CCNCc1ccc(/C=C/C(=O)NO)cc1` [PANOBINOSTAT] yielded a Vdss in [4] of 15.1 L/kg. For the same molecule, the AUC(0-inf) in series [9] worked out at 273 ng·h/mL. In series [5], this molecule gave a half-life of 1.37 h. The same molecule yielded a clearance in [6] of 305 mL/min/kg. In addition, in series [8], the bioavailability is 4.6%.

In series [10], `O=C(CCCCCCC(=O)Nc1ccccc1)NO` [VORINOSTAT] registered an LBF of 90 mL/min/kg. The molecule further returned a Vdss in series [4] of 1.2 L/kg. The molecule also gave an AUC(0-inf) in series [9] of 657 ng·h/mL. The results for the half-life in series [1], in series [5] and in series [11] were 0.467 h, 0.5 h and 1 h, respectively. The same molecule registered a clearance in series [6] of 127 mL/min/kg. The molecule further yielded a bioavailability in series [8] of 12.1%.
